Reference: ChEMBL document CHEMBL3112515, “Discovery of novel 6,7-disubstituted-4-phenoxyquinoline derivatives bearing 5-(aminomethylene)pyrimidine-2,4,6-trione moiety as c-Met kinase inhibitors” (Bioorg Med Chem, 2014)
pIC50: −log10 of the molar value.

How the values were obtained:
[1] = target: Epidermal growth factor receptor (Homo sapiens, UniProt P00533); assay: Inhibition of EGFR (unknown origin) using poly (Glu, Tyr) 4:1 after 30 mins by HTRF assay
Method in brief: (§1)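 HTRF assay using purified tyrosine kinase proteins in 50 mM HEPES pH 7.0 with DTT, MgCl2, MnCl2 and 0.1% NaN3. The substrate was poly(Glu,Tyr) 4:1 at 20 µg/mL, and ATP was added as a 10 mM solution. Compounds were diluted in 1% DMSO. Reactions ran 30 min at 25 °C and were stopped with Streptavidin-XL665 and Tk antibody cryptate.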

[2] = Cytotoxicity against human H460 cells after 72 hrs by MTT assay; conditions: NCI-H460, 72 h
[3] = target: Platelet-derived growth factor receptor beta (Homo sapiens, UniProt P09619); assay: Inhibition of PDGFRbeta (unknown origin) using poly (Glu, Tyr) 4:1 after 30 mins by HTRF assay; method in brief: as §1
[4] = tested on: U-87 MG; assay: Ratio of foretinib IC50 to compound IC50 for human U87MG cells after 72 hrs by MTT assay; format: functional, U-87MG ATCC
[5] = tested on: HT-29; assay: Cytotoxicity against human HT-29 cells after 72 hrs by MTT assay; conditions: HT-29, 72 h
[6] = tested on: A549; assay: Cytotoxicity against human A549 cells after 72 hrs by MTT assay; format: functional, cell-based; conditions: A549, 72 h
Method in brief: (§2)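 Cells were grown in MEM with 10% FBS and seeded at about 4×10^3 cells per well, then held 24 h at 37 °C in 5% CO2. Compounds were added and the cells cultured 72 h. MTT was added to 5 µg/mL final for 4 h at 37 °C, and the formazan was dissolved in DMSO. IC50 is the mean of three determinations.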

[7] = target: T1, Receptor-type tyrosine-protein kinase FLT3 (Homo sapiens, UniProt P36888); assay: Inhibition of Flt-3 (unknown origin) using poly (Glu, Tyr) 4:1 after 30 mins by HTRF assay; method in brief: as §1
T1 sequence (P36888 whole entry): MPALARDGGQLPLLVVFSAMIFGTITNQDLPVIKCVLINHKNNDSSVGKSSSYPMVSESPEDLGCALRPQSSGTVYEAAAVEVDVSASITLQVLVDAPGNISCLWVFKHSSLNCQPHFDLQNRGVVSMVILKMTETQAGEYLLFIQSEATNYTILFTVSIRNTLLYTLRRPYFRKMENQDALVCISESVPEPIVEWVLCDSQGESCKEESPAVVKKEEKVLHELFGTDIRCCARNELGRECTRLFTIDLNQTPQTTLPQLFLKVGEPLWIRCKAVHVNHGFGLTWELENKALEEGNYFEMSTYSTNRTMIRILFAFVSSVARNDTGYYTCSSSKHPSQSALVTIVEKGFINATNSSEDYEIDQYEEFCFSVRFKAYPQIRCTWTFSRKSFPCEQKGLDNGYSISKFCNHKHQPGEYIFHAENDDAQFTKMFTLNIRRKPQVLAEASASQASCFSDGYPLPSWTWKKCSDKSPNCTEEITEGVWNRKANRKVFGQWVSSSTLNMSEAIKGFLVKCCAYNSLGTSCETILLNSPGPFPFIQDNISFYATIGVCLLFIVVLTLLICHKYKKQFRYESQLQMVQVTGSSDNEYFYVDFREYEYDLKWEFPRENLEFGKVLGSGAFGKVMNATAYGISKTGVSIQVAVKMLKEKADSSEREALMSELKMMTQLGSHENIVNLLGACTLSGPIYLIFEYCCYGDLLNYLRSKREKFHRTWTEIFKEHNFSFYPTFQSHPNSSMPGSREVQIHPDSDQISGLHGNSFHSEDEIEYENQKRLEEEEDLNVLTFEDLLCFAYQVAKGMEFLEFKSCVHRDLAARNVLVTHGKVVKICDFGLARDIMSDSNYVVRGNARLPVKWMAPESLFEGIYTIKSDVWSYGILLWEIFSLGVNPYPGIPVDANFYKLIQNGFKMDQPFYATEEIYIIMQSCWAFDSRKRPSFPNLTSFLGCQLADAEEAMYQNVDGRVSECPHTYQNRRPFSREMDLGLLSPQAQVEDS

[8] = Cytotoxicity against human MKN45 cells after 72 hrs by MTT assay; conditions: MKN-45, 72 h
[9] = target: Hepatocyte growth factor receptor (Homo sapiens, UniProt P08581); assay: Inhibition of c-Met (unknown origin) using poly (Glu, Tyr) 4:1 after 30 mins by HTRF assay
[10] = Ratio of foretinib IC50 to compound IC50 for human H460 cells after 72 hrs by MTT assay; format: functional
[11] = target: Vascular endothelial growth factor receptor 2 (Homo sapiens, UniProt P35968); assay: Inhibition of VEGFR2 (unknown origin) using poly (Glu, Tyr) 4:1 after 30 mins by HTRF assay; method in brief: as §1
[12] = Cytotoxicity against human U87MG cells after 72 hrs by MTT assay; format: functional, cell-based, U-87MG ATCC; conditions: U-87 MG; method in brief: as §2
[13] = tested on: HT-29; assay: Ratio of foretinib IC50 to compound IC50 for human HT-29 cells after 72 hrs by MTT assay; format: functional
[14] = target: Mast/stem cell growth factor receptor Kit (Homo sapiens, UniProt P10721); assay: Inhibition of c-Kit (unknown origin) using poly (Glu, Tyr) 4:1 after 30 mins by HTRF assay; method in brief: as §1
[15] = tested on: A549; assay: Ratio of foretinib IC50 to compound IC50 for human A549 cells after 72 hrs by MTT assay; format: functional

COc1cc2c(Oc3ccc(N/C=C4\C(=O)NC(=O)N(c5ccc(C)cc5)C4=O)cc3F)ccnc2cc1OCCCN1CCCC1
pIC50 [1]: < 4.00 | pIC50 [2]: 7.29 | pIC50 [3]: 6.28 | Ratio IC50 [4]: 1.7 | pIC50 [5]: 6.89 | pIC50 [6]: 7.14 | pIC50 [7]: 6.30 | pIC50 [8]: 7.24 | pIC50 [9]: 8.94 | Ratio IC50 [10]: 3.7 | pIC50 [11]: 6.42 | pIC50 [12]: 6.19 | Ratio IC50 [13]: 1.2 | pIC50 [14]: 6.19 | Ratio IC50 [15]: 1.8
